Data published in ChEMBL document CHEMBL2150936, “Anticancer activity of small amphipathic β²,²-amino acid derivatives” (Eur J Med Chem, 2012).
pEC50, pIC50: −log10 of the molar value.

Experiments:
HT-29 = assay: Cytotoxicity against human HT-29 cells after 4 hrs by MTT assay; format: functional, cell-based; conditions: HT-29, 4 h
SNB-19 = assay: Cytotoxicity against human SNB19 cells after 4 hrs by MTT assay; format: functional, cell-based; conditions: SNB-19, 4 h
U-251 = assay: Cytotoxicity against human U251 cells after 4 hrs by MTT assay; format: functional, cell-based; conditions: U-251, 4 h
LOX IMVI = assay: Cytotoxicity against human LOXIMVI cells after 4 hrs by MTT assay; format: functional, cell-based
Malme-3M = assay: Cytotoxicity against human MALME-3M cells after 4 hrs by MTT assay; format: functional, cell-based
SK-MEL-2 = assay: Cytotoxicity against human SK-MEL-2 cells after 4 hrs by MTT assay; format: functional, cell-based; conditions: SK-MEL-2, 4 h
UACC-257 = assay: Cytotoxicity against human UACC257 cells after 4 hrs by MTT assay; format: functional, cell-based; conditions: UACC-257, 4 h
IGROV-1 = assay: Cytotoxicity against human IGROV1 cells after 4 hrs by MTT assay; format: functional, cell-based; conditions: IGROV-1, 4 h
OVCAR-3 = assay: Cytotoxicity against human OVCAR3 cells after 4 hrs by MTT assay; format: functional, cell-based; conditions: OVCAR-3, 4 h
NCI/ADR-RES = assay: Cytotoxicity against human NCI/ADR-RES cells after 4 hrs by MTT assay; format: functional, cell-based
SK-OV-3 = assay: Cytotoxicity against human SKOV3 cells after 4 hrs by MTT assay; format: functional, cell-based; conditions: SK-OV-3, 4 h
786-0 = assay: Cytotoxicity against human 786-0 cells after 4 hrs by MTT assay; format: functional, cell-based; conditions: 786-0, 4 h
A498 = assay: Cytotoxicity against human A498 cells after 4 hrs by MTT assay; format: functional, cell-based; conditions: A498, 4 h
CAKI-1 = assay: Cytotoxicity against human CAKI-1 cells after 4 hrs by MTT assay; format: functional, cell-based; conditions: CAKI-1, 4 h
RXF 393 = assay: Cytotoxicity against human RXF393 cells after 4 hrs by MTT assay; format: functional, cell-based; conditions: RXF 393, 4 h
SN12C = assay: Cytotoxicity against human SN12C cells after 4 hrs by MTT assay; format: functional, cell-based
TK-10 = assay: Cytotoxicity against human TK10 cells after 4 hrs by MTT assay; format: functional, cell-based; conditions: TK-10, 4 h
UO-31 = assay: Cytotoxicity against human UO31 cells after 4 hrs by MTT assay; format: functional, cell-based; conditions: UO-31, 4 h
PC-3 = assay: Cytotoxicity against human PC3 cells after 4 hrs by MTT assay; format: functional, cell-based; conditions: PC-3, 4 h
DU-145 = assay: Cytotoxicity against human DU145 cells after 4 hrs by MTT assay; format: functional, cell-based; conditions: DU-145, 4 h
MDA-MB-231 = assay: Cytotoxicity against human MDA-MB-231 cells after 4 hrs by MTT assay; format: functional, cell-based; conditions: MDA-MB-231, 4 h
T47D = assay: Cytotoxicity against human T47D cells after 4 hrs by MTT assay; format: functional, cell-based
MDA-MB-468 = assay: Cytotoxicity against human MDA-MB-468 cells after 4 hrs by MTT assay; format: functional, cell-based; conditions: MDA-MB-468, 4 h
MRC5 = assay: Cytotoxicity against human MRC5 cells after 4 hrs by MTT assay; format: cell-based; conditions: MRC5, 4 h
Method in brief: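 MRC-5 embryonic lung fibroblast monolayers in MEM with 10% FBS were seeded at 1 × 10^5 cells/ml, grown overnight, then medium was replaced with compound solution. Exposure was 4 h at 37 °C, 5% CO2, then MTT for 2 h. Formazan was dissolved in acidic isopropanol (0.04 N HCl) and absorbance read at 590 nm. Background-corrected viability was taken relative to medium-only control, with Triton X-100 as positive control.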

HL-60 = assay: Cytotoxicity against human HL60 cells after 4 hrs by MTT assay; format: functional, cell-based; conditions: HL-60, 4 h
K562 = assay: Cytotoxicity against human K562 cells after 4 hrs by MTT assay; format: functional, cell-based; conditions: K562, 4 h
MOLT-4 = assay: Cytotoxicity against human MOLT4 cells after 4 hrs by MTT assay; format: functional, cell-based; conditions: MOLT-4, 4 h
EKVX = assay: Cytotoxicity against human EKVX cells after 4 hrs by MTT assay; format: functional, cell-based
NCI-H226 = assay: Cytotoxicity against human NCI-H226 cells after 4 hrs by MTT assay; format: functional, cell-based; conditions: NCI-H226, 4 h
NCI-H322M = assay: Cytotoxicity against human NCI-H322M cells after 4 hrs by MTT assay; format: functional, cell-based
NCI-H460 = assay: Cytotoxicity against human NCI-H460 cells after 4 hrs by MTT assay; format: functional, cell-based; conditions: NCI-H460, 4 h
NCI-H522 = assay: Cytotoxicity against human NCI-H522 cells after 4 hrs by MTT assay; format: functional, cell-based; conditions: NCI-H522, 4 h
HCC 2998 = assay: Cytotoxicity against human HCC2998 cells after 4 hrs by MTT assay; format: functional, cell-based; conditions: HCC 2998, 4 h
[1] = read-out: LC50 (the source's name)

NCCNC(=O)C(CN)(Cc1ccc2ccccc2c1)Cc1ccc2ccccc2c1
pIC50 (HT-29): 6.39
TGI (HT-29): 1.02 µM
CC50 (HT-29; [1]): 4.07 µM
pIC50 (SNB-19): 5.53
TGI (SNB-19): 3.02 µM
CC50 (SNB-19; [1]): 5.62 µM
pIC50 (U-251): 5.83
TGI (U-251): 2.14 µM
CC50 (U-251; [1]): 4.68 µM
pIC50 (LOX IMVI): 6.21
TGI (LOX IMVI): 1.7 µM
CC50 (LOX IMVI; [1]): 4.37 µM
pIC50 (Malme-3M): 5.41
TGI (Malme-3M): 3.8 µM
CC50 (Malme-3M; [1]): 7.24 µM
pIC50 (SK-MEL-2): 5.44
TGI (SK-MEL-2): 3.63 µM
CC50 (SK-MEL-2; [1]): 6.92 µM
pIC50 (UACC-257): 5.47
TGI (UACC-257): 3.39 µM
CC50 (UACC-257; [1]): 5.89 µM
pIC50 (IGROV-1): 5.50
TGI (IGROV-1): 3.24 µM
CC50 (IGROV-1; [1]): 7.24 µM
pIC50 (OVCAR-3): 5.55
TGI (OVCAR-3): 2.88 µM
CC50 (OVCAR-3; [1]): 5.62 µM
pIC50 (NCI/ADR-RES): 5.50
TGI (NCI/ADR-RES): 3.31 µM
CC50 (NCI/ADR-RES; [1]): 6.46 µM
pIC50 (SK-OV-3): 5.52
TGI (SK-OV-3): 3.02 µM
CC50 (SK-OV-3; [1]): 5.5 µM
pIC50 (786-0): 5.50
TGI (786-0): 3.31 µM
CC50 (786-0; [1]): 6.31 µM
pIC50 (A498): 5.55
TGI (A498): 2.34 µM
CC50 (A498; [1]): 5.01 µM
pIC50 (CAKI-1): 5.56
TGI (CAKI-1): 3.02 µM
CC50 (CAKI-1; [1]): 6.17 µM
pIC50 (RXF 393): 5.57
TGI (RXF 393): 2.69 µM
CC50 (RXF 393; [1]): 5.5 µM
pIC50 (SN12C): 5.49
TGI (SN12C): 3.31 µM
CC50 (SN12C; [1]): 6.17 µM
pIC50 (TK-10): 5.51
TGI (TK-10): 3.16 µM
CC50 (TK-10; [1]): 6.03 µM
pIC50 (UO-31): 5.53
TGI (UO-31): 2.95 µM
CC50 (UO-31; [1]): 6.03 µM
pIC50 (PC-3): 5.51
TGI (PC-3): 3.31 µM
CC50 (PC-3; [1]): 6.61 µM
pIC50 (DU-145): 5.59
TGI (DU-145): 2.82 µM
CC50 (DU-145; [1]): 5.37 µM
pIC50 (MDA-MB-231): 5.52
TGI (MDA-MB-231): 3.09 µM
CC50 (MDA-MB-231; [1]): 6.03 µM
pIC50 (T47D): 5.42
TGI (T47D): 3.39 µM
CC50 (T47D; [1]): 7.59 µM
pIC50 (MDA-MB-468): 5.56
TGI (MDA-MB-468): 2.95 µM
CC50 (MDA-MB-468; [1]): 6.17 µM
pEC50 (MRC5): 4.66
pIC50 (HL-60): 6.32
TGI (HL-60): 1.38 µM
pIC50 (K562): 6.49
TGI (K562): 0.62 µM
pIC50 (MOLT-4): 5.85
TGI (MOLT-4): 2.69 µM
pIC50 (EKVX): 5.57
TGI (EKVX): 2.88 µM
CC50 (EKVX; [1]): 6.17 µM
pIC50 (NCI-H226): 5.48
TGI (NCI-H226): 3.39 µM
CC50 (NCI-H226; [1]): 7.24 µM
pIC50 (NCI-H322M): 5.51
TGI (NCI-H322M): 2.88 µM
CC50 (NCI-H322M; [1]): 5.89 µM
pIC50 (NCI-H460): 6.48
TGI (NCI-H460): 0.51 µM
CC50 (NCI-H460; [1]): 1.7 µM
pIC50 (NCI-H522): 5.51
TGI (NCI-H522): 3.24 µM
CC50 (NCI-H522; [1]): 6.46 µM
pIC50 (HCC 2998): 6.23
TGI (HCC 2998): 1.26 µM
CC50 (HCC 2998; [1]): 3.98 µM
